Measurements: ChEMBL document CHEMBL1154352, “Toll-like receptor 7 selective synthetic oligoribonucleotide agonists: synthesis and structure-activity relationship studies” (J Med Chem, 2009)

What was measured:
[1] = Metabolic stability in human serum assessed as full length product remaining after 10 mins by HPLC; assay type: ADME, cell-free; settings: read-out: Stability
How it was run: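 About 0.5 A260 units compound in 1% human serum in PBS, 37 °C; aliquot taken at 10 min, analysed by anion-exchange HPLC for percent intact full-length product.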

[2] = target: T1, Toll-like receptor 8 (Homo sapiens) (UniProt Q9NR97); assay: Activation of human TLR8 expressed in HEK293XL assessed as fold induction of NF-kappaB activity at 50 ug/ml after 18 hrs by reporter gene assay relative to control
T1 sequence (whole entry): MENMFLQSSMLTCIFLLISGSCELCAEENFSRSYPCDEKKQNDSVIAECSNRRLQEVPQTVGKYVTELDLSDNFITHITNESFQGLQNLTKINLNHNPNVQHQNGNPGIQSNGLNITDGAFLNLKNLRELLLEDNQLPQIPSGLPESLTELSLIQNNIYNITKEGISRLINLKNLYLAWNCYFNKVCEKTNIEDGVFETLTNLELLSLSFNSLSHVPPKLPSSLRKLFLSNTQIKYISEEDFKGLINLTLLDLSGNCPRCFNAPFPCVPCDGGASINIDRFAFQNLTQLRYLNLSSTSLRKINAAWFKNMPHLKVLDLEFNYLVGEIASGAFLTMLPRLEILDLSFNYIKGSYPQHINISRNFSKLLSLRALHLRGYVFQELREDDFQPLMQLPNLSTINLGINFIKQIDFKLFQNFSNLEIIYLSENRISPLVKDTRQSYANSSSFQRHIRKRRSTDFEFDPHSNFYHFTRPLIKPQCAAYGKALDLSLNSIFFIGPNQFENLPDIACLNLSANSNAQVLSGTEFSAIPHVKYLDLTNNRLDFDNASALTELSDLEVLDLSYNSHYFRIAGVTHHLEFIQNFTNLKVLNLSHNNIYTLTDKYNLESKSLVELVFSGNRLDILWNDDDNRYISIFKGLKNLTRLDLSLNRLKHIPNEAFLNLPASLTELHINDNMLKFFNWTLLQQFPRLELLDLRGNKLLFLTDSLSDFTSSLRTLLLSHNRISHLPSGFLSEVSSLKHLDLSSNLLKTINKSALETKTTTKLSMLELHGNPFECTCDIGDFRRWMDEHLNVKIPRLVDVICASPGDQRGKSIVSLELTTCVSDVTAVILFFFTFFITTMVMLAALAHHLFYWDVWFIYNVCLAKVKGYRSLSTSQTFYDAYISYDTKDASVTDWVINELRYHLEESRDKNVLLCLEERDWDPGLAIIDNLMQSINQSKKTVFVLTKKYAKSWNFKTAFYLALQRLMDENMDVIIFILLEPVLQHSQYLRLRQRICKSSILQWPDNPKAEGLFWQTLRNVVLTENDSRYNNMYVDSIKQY
How it was run: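 HEK293 cells stably expressing human TLR7 or TLR8, transiently transfected with SEAP reporter plasmid; medium replaced, SIMRA compounds added, 18 h incubation. Supernatant SEAP measured by QuantiBlue; expressed as fold increase in NF-κB activity over PBS control. Tabulated data at 50 μg/mL, representative of three independent experiments.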

| remaining at 10 min [1] [%] | fold change (FC) [2] | SMILES |
| --- | --- | --- |
| 72 | 0.4 | Nc1ccn([C@@H]2O[C@H](CO)[C@@H](OP(=O)(S)OC[C@H]3O[C@@H](n4ccc(=O)[nH]c4=O)[C@H](O)[C@@H]3OP(=O)(S)OC[C@H]3O[C@@H](n4ccc5c(=O)[nH]c(N)nc54)[C@H](O)[C@@H]3OP(=O)(S)OC[C@H]3O[C@@H](n4cnc5c(N)ncnc54)[C@H](O)[C@@H]3OP(=O)(S)OC[C@H]3O[C@@H](n4ccc5c(=O)[nH]c(N)nc54)[C@H](O)[C@@H]3OP(=O)(S)OC[C@H]3O[C@@H](n4cnc5c(N)ncnc54)[C@H](O)[C@@H]3OP(=O)(S)OC[C@H]3O[C@@H](n4cnc5c(N)ncnc54)[C@H](O)[C@@H]3OP(=O)(S)OC[C@H]3O[C@@H](n4ccc5c(=O)[nH]c(N)nc54)[C@H](O)[C@@H]3OP(=O)(S)OC[C@H]3O[C@@H](n4ccc(N)nc4=O)[C@H](O)[C@@H]3OP(=O)(S)OC[C@H]3O[C@@H](n4ccc(=O)[nH]c4=O)[C@H](O)[C@@H]3OP(=O)(S)OC[C@H]3O[C@@H](n4ccc(=O)[nH]c4=O)[C@H](O)[C@@H]3OP(=O)(S)OCC(O)COP(=O)(S)O[C@H]3[C@@H](O)[C@H](n4ccc(=O)[nH]c4=O)O[C@@H]3COP(=O)(S)O[C@H]3[C@@H](O)[C@H](n4ccc(=O)[nH]c4=O)O[C@@H]3COP(=O)(S)O[C@H]3[C@@H](O)[C@H](n4ccc(N)nc4=O)O[C@@H]3COP(=O)(S)O[C@H]3[C@@H](O)[C@H](n4ccc5c(=O)[nH]c(N)nc54)O[C@@H]3COP(=O)(S)O[C@H]3[C@@H](O)[C@H](n4cnc5c(N)ncnc54)O[C@@H]3COP(=O)(S)O[C@H]3[C@@H](O)[C@H](n4cnc5c(N)ncnc54)O[C@@H]3COP(=O)(S)O[C@H]3[C@@H](O)[C@H](n4ccc5c(=O)[nH]c(N)nc54)O[C@@H]3COP(=O)(S)O[C@H]3[C@@H](O)[C@H](n4cnc5c(N)ncnc54)O[C@@H]3COP(=O)(S)O[C@H]3[C@@H](O)[C@H](n4ccc5c(=O)[nH]c(N)nc54)O[C@@H]3COP(=O)(S)O[C@H]3[C@@H](O)[C@H](n4ccc(=O)[nH]c4=O)O[C@@H]3COP(=O)(S)O[C@H]3[C@@H](O)[C@H](n4ccc(N)nc4=O)O[C@@H]3CO)[C@H]2O)c(=O)n1 (stereo partly drawn) |
| 84 | 0.4 | Nc1ccn([C@@H]2O[C@H](COP(=O)(S)O[C@H]3[C@@H](O)[C@H](n4cnc5c(N)ncnc54)O[C@@H]3COP(=O)(S)O[C@H]3[C@@H](O)[C@H](n4cnc5c(N)ncnc54)O[C@@H]3CO)[C@@H](OP(=O)(S)OC[C@H]3O[C@@H](n4ccc(=O)[nH]c4=O)[C@H](O)[C@@H]3OP(=O)(S)OC[C@H]3O[C@@H](n4ccc5c(=O)[nH]c(N)nc54)[C@H](O)[C@@H]3OP(=O)(S)OC[C@H]3O[C@@H](n4cnc5c(N)ncnc54)[C@H](O)[C@@H]3OP(=O)(S)OC[C@H]3O[C@@H](n4ccc(N)nc4=O)[C@H](O)[C@@H]3OP(=O)(S)OC[C@H]3O[C@@H](n4ccc5c(=O)[nH]c(N)nc54)[C@H](O)[C@@H]3OP(=O)(S)OC[C@H]3O[C@@H](n4ccc(N)nc4=O)[C@H](O)[C@@H]3OP(=O)(S)OC[C@H]3O[C@@H](n4ccc(=O)[nH]c4=O)[C@H](O)[C@@H]3OP(=O)(S)OC[C@H]3O[C@@H](n4ccc5c(=O)[nH]c(N)nc54)[C@H](O)[C@@H]3OP(=O)(S)OCC(O)COP(=O)(S)O[C@H]3[C@@H](O)[C@H](n4ccc5c(=O)[nH]c(N)nc54)O[C@@H]3COP(=O)(S)O[C@H]3[C@@H](O)[C@H](n4ccc(=O)[nH]c4=O)O[C@@H]3COP(=O)(S)O[C@H]3[C@@H](O)[C@H](n4ccc(N)nc4=O)O[C@@H]3COP(=O)(S)O[C@H]3[C@@H](O)[C@H](n4ccc5c(=O)[nH]c(N)nc54)O[C@@H]3COP(=O)(S)O[C@H]3[C@@H](O)[C@H](n4ccc(N)nc4=O)O[C@@H]3COP(=O)(S)O[C@H]3[C@@H](O)[C@H](n4cnc5c(N)ncnc54)O[C@@H]3COP(=O)(S)O[C@H]3[C@@H](O)[C@H](n4ccc5c(=O)[nH]c(N)nc54)O[C@@H]3COP(=O)(S)O[C@H]3[C@@H](O)[C@H](n4ccc(=O)[nH]c4=O)O[C@@H]3COP(=O)(S)O[C@H]3[C@@H](O)[C@H](n4ccc(N)nc4=O)O[C@@H]3COP(=O)(S)O[C@H]3[C@@H](O)[C@H](n4cnc5c(N)ncnc54)O[C@@H]3COP(=O)(S)O[C@H]3[C@@H](O)[C@H](n4cnc5c(N)ncnc54)O[C@@H]3CO)[C@H]2O)c(=O)n1 (stereo partly drawn) |
| 76 | 0.7 | Nc1ccn([C@@H]2O[C@H](COP(=O)(S)O[C@H]3[C@@H](O)[C@H](n4ccc5c(=O)[nH]c(N)nc54)O[C@@H]3COP(=O)(S)O[C@H]3[C@@H](O)[C@H](n4cnc5c(N)ncnc54)O[C@@H]3COP(=O)(S)O[C@H]3[C@@H](O)[C@H](n4cnc5c(N)ncnc54)O[C@@H]3COP(=O)(S)O[C@H]3[C@@H](O)[C@H](n4ccc5c(=O)[nH]c(N)nc54)O[C@@H]3COP(=O)(S)O[C@H]3[C@@H](O)[C@H](n4ccc(=O)[nH]c4=O)O[C@@H]3COP(=O)(S)O[C@H]3[C@@H](O)[C@H](n4ccc(=O)[nH]c4=O)O[C@@H]3COP(=O)(S)O[C@H]3[C@@H](O)[C@H](n4cnc5c(N)ncnc54)O[C@@H]3COP(=O)(S)O[C@H]3[C@@H](O)[C@H](n4cnc5c(N)ncnc54)O[C@@H]3CO)[C@@H](OP(=O)(S)OC[C@H]3O[C@@H](n4ccc(=O)[nH]c4=O)[C@H](O)[C@@H]3OP(=O)(S)OC[C@H]3O[C@@H](n4ccc5c(=O)[nH]c(N)nc54)[C@H](O)[C@@H]3OP(=O)(S)OCC(O)COP(=O)(S)O[C@H]3[C@@H](O)[C@H](n4ccc5c(=O)[nH]c(N)nc54)O[C@@H]3COP(=O)(S)O[C@H]3[C@@H](O)[C@H](n4ccc(=O)[nH]c4=O)O[C@@H]3COP(=O)(S)O[C@H]3[C@@H](O)[C@H](n4ccc(N)nc4=O)O[C@@H]3COP(=O)(S)O[C@H]3[C@@H](O)[C@H](n4ccc5c(=O)[nH]c(N)nc54)O[C@@H]3COP(=O)(S)O[C@H]3[C@@H](O)[C@H](n4cnc5c(N)ncnc54)O[C@@H]3COP(=O)(S)O[C@H]3[C@@H](O)[C@H](n4cnc5c(N)ncnc54)O[C@@H]3COP(=O)(S)O[C@H]3[C@@H](O)[C@H](n4ccc5c(=O)[nH]c(N)nc54)O[C@@H]3COP(=O)(S)O[C@H]3[C@@H](O)[C@H](n4ccc(=O)[nH]c4=O)O[C@@H]3COP(=O)(S)O[C@H]3[C@@H](O)[C@H](n4ccc(=O)[nH]c4=O)O[C@@H]3COP(=O)(S)O[C@H]3[C@@H](O)[C@H](n4cnc5c(N)ncnc54)O[C@@H]3COP(=O)(S)O[C@H]3[C@@H](O)[C@H](n4cnc5c(N)ncnc54)O[C@@H]3CO)[C@H]2O)c(=O)n1 (stereo partly drawn) |
| 84 | 4.9 | Nc1ccn([C@@H]2O[C@H](COP(=O)(S)O[C@H]3[C@@H](O)[C@H](n4cnc5c(N)ncnc54)O[C@@H]3CO)[C@@H](OP(=O)(S)OC[C@H]3O[C@@H](n4ccc(=O)[nH]c4=O)[C@H](O)[C@@H]3OP(=O)(S)OC[C@H]3O[C@@H](n4ccc(=O)[nH]c4=O)[C@H](O)[C@@H]3OP(=O)(S)OC[C@H]3O[C@@H](n4ccc5c(=O)[nH]c(N)nc54)[C@H](O)[C@@H]3OP(=O)(S)OC[C@H]3O[C@@H](n4cnc5c(N)ncnc54)[C@H](O)[C@@H]3OP(=O)(S)OC[C@H]3O[C@@H](n4cnc5c(N)ncnc54)[C@H](O)[C@@H]3OP(=O)(S)OC[C@H]3O[C@@H](n4ccc(N)nc4=O)[C@H](O)[C@@H]3OP(=O)(S)OC[C@H]3O[C@@H](n4ccc(=O)[nH]c4=O)[C@H](O)[C@@H]3OP(=O)(S)OC[C@H]3O[C@@H](n4ccc(=O)[nH]c4=O)[C@H](O)[C@@H]3OP(=O)(S)OC[C@H]3O[C@@H](n4ccc5c(=O)[nH]c(N)nc54)[C@H](O)[C@@H]3OP(=O)(S)OCC(O)COP(=O)(S)O[C@H]3[C@@H](O)[C@H](n4ccc5c(=O)[nH]c(N)nc54)O[C@@H]3COP(=O)(S)O[C@H]3[C@@H](O)[C@H](n4ccc(=O)[nH]c4=O)O[C@@H]3COP(=O)(S)O[C@H]3[C@@H](O)[C@H](n4ccc(=O)[nH]c4=O)O[C@@H]3COP(=O)(S)O[C@H]3[C@@H](O)[C@H](n4ccc(N)nc4=O)O[C@@H]3COP(=O)(S)O[C@H]3[C@@H](O)[C@H](n4cnc5c(N)ncnc54)O[C@@H]3COP(=O)(S)O[C@H]3[C@@H](O)[C@H](n4cnc5c(N)ncnc54)O[C@@H]3COP(=O)(S)O[C@H]3[C@@H](O)[C@H](n4ccc5c(=O)[nH]c(N)nc54)O[C@@H]3COP(=O)(S)O[C@H]3[C@@H](O)[C@H](n4ccc(=O)[nH]c4=O)O[C@@H]3COP(=O)(S)O[C@H]3[C@@H](O)[C@H](n4ccc(=O)[nH]c4=O)O[C@@H]3COP(=O)(S)O[C@H]3[C@@H](O)[C@H](n4ccc(N)nc4=O)O[C@@H]3COP(=O)(S)O[C@H]3[C@@H](O)[C@H](n4cnc5c(N)ncnc54)O[C@@H]3CO)[C@H]2O)c(=O)n1 (stereo partly drawn) |
